ChEMBL document CHEMBL1148884, “Radioiodinated aza-diphenylacetylenes as potential SPECT imaging agents for beta-amyloid plaque detection” (Bioorg Med Chem Lett, 2007)
pKi: −log10 of the molar value.

Experiments:
[1] = Lipophilicity, log P of the compound; type: physicochemical; conditions: octanol/water
[2] = target: Amyloid-beta precursor protein (Homo sapiens, UniProt P05067); assay: Displacement of [125I]IMPY from beta amyloid plaque in human brain homogenates; type: tissue-based
How it was run: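 Competition binding with [125I]IMPY as radioligand on homogenates from postmortem Alzheimer's disease brain tissue. Non-radioactive ligands compete for plaque binding, and Ki is derived from the competition. Each value was determined three times with duplicate samples in each measurement, reported as mean ± SEM.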

Chain of Amyloid-beta precursor protein (P05067 whole entry): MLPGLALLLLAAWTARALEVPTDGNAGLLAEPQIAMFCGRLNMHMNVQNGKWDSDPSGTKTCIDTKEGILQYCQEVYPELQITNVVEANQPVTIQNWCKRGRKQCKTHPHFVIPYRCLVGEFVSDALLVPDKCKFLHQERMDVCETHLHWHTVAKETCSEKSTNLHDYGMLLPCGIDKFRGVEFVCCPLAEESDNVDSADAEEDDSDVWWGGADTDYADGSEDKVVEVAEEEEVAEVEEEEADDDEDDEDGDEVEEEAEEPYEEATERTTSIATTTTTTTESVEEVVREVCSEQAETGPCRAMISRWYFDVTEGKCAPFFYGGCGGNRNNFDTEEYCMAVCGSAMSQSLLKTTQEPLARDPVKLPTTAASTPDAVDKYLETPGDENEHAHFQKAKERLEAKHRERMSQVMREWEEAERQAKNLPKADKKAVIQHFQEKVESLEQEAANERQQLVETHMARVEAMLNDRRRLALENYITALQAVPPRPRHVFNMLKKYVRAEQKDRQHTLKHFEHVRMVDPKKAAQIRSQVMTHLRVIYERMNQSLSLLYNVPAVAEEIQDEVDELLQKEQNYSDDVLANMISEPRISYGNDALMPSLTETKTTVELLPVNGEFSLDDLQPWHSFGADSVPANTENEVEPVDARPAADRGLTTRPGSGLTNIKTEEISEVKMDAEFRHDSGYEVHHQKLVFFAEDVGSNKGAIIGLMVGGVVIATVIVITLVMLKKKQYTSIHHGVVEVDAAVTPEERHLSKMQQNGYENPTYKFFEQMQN

Compound	logP [1]	pKi [2]
CN(C)c1ccc(C#Cc2cnc(OCCOCCOCCF)c([125I])c2)cc1	2.6	
CN(C)c1ccc(C#Cc2cnc(OCCO)c([125I])c2)cc1	2.8	
CN(C)c1ccc(C#Cc2cnc(OCCOCCOCCF)c(I)c2)cc1		7.77
CN(C)c1ccc(C#Cc2cnc(OCCO)c(I)c2)cc1		8.04
CN(C)c1ccc(C#Cc2cnc(OCCO)c(Br)c2)cc1		8.17
CNc1ccc(C#Cc2cnc(OCCOCCOCCF)c(Br)c2)cc1		7.88
CNc1ccc(C#Cc2cnc(OCCO)c(Br)c2)cc1		8.80
CNc1ccc(C#Cc2cnc(OCCO)c(I)c2)cc1		7.90
OCCOc1ncc(C#Cc2ccc(O)cc2)cc1I		8.21
CN(C)c1ccc(C#Cc2cnc(OCCOCCOCCF)c(Br)c2)cc1		7.95
